Measurements from ChEMBL document CHEMBL1127852, “Synthesis and antibacterial activity of thiazolopyrazine-incorporated tetracyclic quinolone antibacterial agents. 2” (1994).
In brackets after ≈: the same amount, converted by molar mass.

Assays:
Type in all cases: functional
Enterococcus faecalis = assay: Compound was tested for its minimal inhibitory constant against Gram-positive microorganism Enterococcus faecalis IID682 (Ef)
Outline: (§1)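 Serial 2-fold agar dilution on Sensitivity Test agar, inoculum approximately 10^6 CFU/mL, incubated 37 °C for 18 h. MIC taken as lowest concentration preventing visible growth. Values are means of duplicate or triplicate experiments.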

Escherichia coli [1] = assay: Compound was tested for its minimal inhibitory constant against Gram-negative microorganism Escherichia coli KC-14 (Ec(K)); outline: as §1
[2] = tested on: Staphylococcus epidermidis; assay: Compound was tested for its minimal inhibitory constant against Gram-positive microorganism Staphylococcus epidermidis IAM 1296 (Se); outline: as §1
Staphylococcus aureus [3] = assay: Compound was tested for its minimal inhibitory constant against Gram-positive microorganism Staphylococcus aureus IID 803 (Sa(I)); outline: as §1
Staphylococcus aureus [4] = assay: Compound was tested for its minimal inhibitory constant against Gram-positive microorganism Staphylococcus aureus FDA 209P JC-1 (Sa(F)); outline: as §1
Klebsiella pneumoniae = assay: Compound was tested for its minimal inhibitory constant against Gram-negative microorganism Klebsiella pneumoniae B54 (Kp); outline: as §1
Micrococcus luteus = assay: Compound was tested for its minimal inhibitory constant against Gram-positive microorganism Micrococcus luteus ATCC 9341 (MI); outline: as §1
Pseudomonas aeruginosa [5] = assay: Compound was tested for its minimal inhibitory constant against Gram-negative microorganism Pseudomonas aeruginosa IFO 3445 (Pa(I)); outline: as §1
Mus musculus [6] = assay: Compound was tested for Therapeutic effects on systemic infections on mice by peroral administration; conditions: po
Outline: (§2)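 Mouse protection against S. aureus IID 803: groups of five male ddY mice (25–28 g) infected i.p. with 0.5 mL bacterial dilution at 100 or 200 times the 50% lethal dose; compound suspended in 1% aqueous gum arabic, given orally 1 h postinfection. Survival scored after 1 week; ED50 with 95% confidence limits by Weil method.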

Escherichia coli [7] = assay: Compound was tested for its minimal inhibitory constant against Gram-negative microorganism Escherichia coli NIHJ JC-2 (Ec(N)); outline: as §1
Pseudomonas aeruginosa [8] = assay: Compound was tested for its minimal inhibitory constant against Gram-negative microorganism Pseudomonas aeruginosa E-2 (Pa(E)); outline: as §1
Mus musculus [9] = assay: Compound was tested for oral efficacy on systemic infections on mice by peroral administration; outline: as §2
Staphylococcus aureus [10] = assay: Tested for in vitro for antibacterial activity against 16 clinical isolated of methicillin-resistant Staphylococcus aureus
Outline: (§3)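 Serial 2-fold agar dilution in Sensitivity Test agar, following the standard method. Clinical MRSA isolates collected in Japan in 1988 and 1989. Inoculum about 10^6 CFU/mL. Plates incubated at 37 °C for 18 h. MIC taken as the lowest concentration that prevented visible growth.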

Staphylococcus aureus [11] = assay: Tested for in vitro for antibacterial activity against 16 clinical isolated of methicillin-resistant Staphylococcus aureus, range of Minimal inhibitory activity value for isolates; outline: as §3

Compound | MIC (Enterococcus faecalis) [µg/mL] | MIC (Escherichia coli [1]) [µg/mL] | MIC [2] [µg/mL] | MIC (Staphylococcus aureus [3]) [µg/mL] | MIC (Staphylococcus aureus [4]) [µg/mL] | MIC (Klebsiella pneumoniae) [µg/mL] | MIC (Micrococcus luteus) [µg/mL] | MIC (Pseudomonas aeruginosa [5]) [µg/mL] | ED50 (Mus musculus [6]) [mg/kg] | MIC (Escherichia coli [7]) [µg/mL] | MIC (Pseudomonas aeruginosa [8]) [µg/mL] | ED50 (Mus musculus [9]) [mg/kg] | MIC50 (Staphylococcus aureus [10]) [µg/mL] | MIC90 (Staphylococcus aureus [10]) [µg/mL] | MIC (Staphylococcus aureus [11]) [µg/mL] | MIC (Staphylococcus aureus [10]) [µg/mL]
COC[C@H]1CN(c2c(F)cc3c(=O)c(C(=O)O)c4scc5n4c3c2N(C)C5)CCO1 | 0.2 (≈ 0.461 µM) | 0.39 (≈ 0.9 µM) | 0.025 (≈ 0.0577 µM) | 0.006 (≈ 0.0138 µM) | 0.025 (≈ 0.0577 µM) | 0.39 (≈ 0.9 µM) | 0.2 (≈ 0.461 µM) | 3.13 (≈ 7.22 µM) | 1.25 | 0.39 (≈ 0.9 µM) | 3.13 (≈ 7.22 µM) | – | – | – | – | –
COC[C@@H]1CN(c2c(F)cc3c(=O)c(C(=O)O)c4scc5n4c3c2N(C)C5)CCO1 | 0.2 (≈ 0.461 µM) | 0.39 (≈ 0.9 µM) | 0.05 (≈ 0.115 µM) | 0.0125 (≈ 0.0288 µM) | 0.025 (≈ 0.0577 µM) | 0.78 (≈ 1.8 µM) | 0.2 (≈ 0.461 µM) | 3.13 (≈ 7.22 µM) | 0.82 | 0.2 (≈ 0.461 µM) | 3.13 (≈ 7.22 µM) | – | – | – | – | –
CN1Cc2csc3c(C(=O)O)c(=O)c4cc(F)c(N5CCOC(CO)C5)c1c4n23 (configuration not stated) | 0.1 (≈ 0.238 µM) | 0.1 (≈ 0.238 µM) | 0.05 (≈ 0.119 µM) | 0.006 (≈ 0.0143 µM) | 0.0125 (≈ 0.0298 µM) | 0.39 (≈ 0.93 µM) | 0.2 (≈ 0.477 µM) | 1.56 (≈ 3.72 µM) | – | 0.1 (≈ 0.238 µM) | 1.56 (≈ 3.72 µM) | 5.1 | 0.39 (≈ 0.93 µM) | 0.78 (≈ 1.86 µM) | ≤ 0.006 | –
CC1CN(c2c(F)cc3c(=O)c(C(=O)O)c4scc5n4c3c2N(C)C5)CCO1 (configuration not stated) | 0.05 (≈ 0.124 µM) | 0.1 (≈ 0.248 µM) | 0.0125 (≈ 0.031 µM) | 0.006 (≈ 0.0149 µM) | 0.0125 (≈ 0.031 µM) | 0.39 (≈ 0.967 µM) | 0.1 (≈ 0.248 µM) | 0.78 (≈ 1.93 µM) | – | 0.1 (≈ 0.248 µM) | 0.78 (≈ 1.93 µM) | 3.5 | 0.1 (≈ 0.248 µM) | 0.2 (≈ 0.496 µM) | ≤ 0.006 | –
CNCC1CN(c2c(F)cc3c(=O)c(C(=O)O)c4scc5n4c3c2N(C)C5)CCO1 (configuration not stated) | 0.2 (≈ 0.462 µM) | 0.2 (≈ 0.462 µM) | 0.1 (≈ 0.231 µM) | 0.05 (≈ 0.116 µM) | 0.025 (≈ 0.0578 µM) | 1.56 (≈ 3.61 µM) | 0.78 (≈ 1.8 µM) | 3.13 (≈ 7.24 µM) | – | 0.2 (≈ 0.462 µM) | 3.13 (≈ 7.24 µM) | – | – | – | – | –
CN(C)CC1CN(c2c(F)cc3c(=O)c(C(=O)O)c4scc5n4c3c2N(C)C5)CCO1 (configuration not stated) | 0.1 (≈ 0.224 µM) | 0.2 (≈ 0.448 µM) | 0.05 (≈ 0.112 µM) | 0.025 (≈ 0.056 µM) | 0.025 (≈ 0.056 µM) | 0.39 (≈ 0.873 µM) | 0.2 (≈ 0.448 µM) | 6.25 (≈ 14 µM) | – | 0.39 (≈ 0.873 µM) | 6.25 (≈ 14 µM) | 4.8 | – | – | – | –
CN1Cc2csc3c(C(=O)O)c(=O)c4cc(F)c(N5CCOC(CCl)C5)c1c4n23 (configuration not stated) | 0.05 (≈ 0.114 µM) | 0.2 (≈ 0.457 µM) | 0.0125 (≈ 0.0285 µM) | 0.006 (≈ 0.0137 µM) | 0.0125 (≈ 0.0285 µM) | 0.39 (≈ 0.891 µM) | 0.05 (≈ 0.114 µM) | 1.56 (≈ 3.56 µM) | – | 0.2 (≈ 0.457 µM) | 1.56 (≈ 3.56 µM) | – | 0.1 (≈ 0.228 µM) | 0.2 (≈ 0.457 µM) | < 0.006 | –
CCC1CN(c2c(F)cc3c(=O)c(C(=O)O)c4scc5n4c3c2N(C)C5)CCO1 (configuration not stated) | 0.1 (≈ 0.24 µM) | 0.39 (≈ 0.934 µM) | 0.05 (≈ 0.12 µM) | 0.025 (≈ 0.0599 µM) | 0.025 (≈ 0.0599 µM) | 0.39 (≈ 0.934 µM) | 0.2 (≈ 0.479 µM) | 3.13 (≈ 7.5 µM) | – | 0.39 (≈ 0.934 µM) | 1.56 (≈ 3.74 µM) | > 12 | – | – | – | –
CC1CN(c2c(F)cc3c(=O)c(C(=O)O)c4scc5n4c3c2N(C)C5)CC(C)O1 (configuration not stated) | 0.2 (≈ 0.479 µM) | 0.39 (≈ 0.934 µM) | 0.1 (≈ 0.24 µM) | 0.0125 (≈ 0.0299 µM) | 0.0125 (≈ 0.0299 µM) | 0.78 (≈ 1.87 µM) | 0.2 (≈ 0.479 µM) | 3.13 (≈ 7.5 µM) | – | 0.39 (≈ 0.934 µM) | 3.13 (≈ 7.5 µM) | > 12 | – | – | – | –
COCC1CN(c2c(F)cc3c(=O)c(C(=O)O)c4scc5n4c3c2N(C)C5)CCO1 (configuration not stated) | 0.2 (≈ 0.461 µM) | 0.39 (≈ 0.9 µM) | 0.05 (≈ 0.115 µM) | 0.0125 (≈ 0.0288 µM) | 0.025 (≈ 0.0577 µM) | 0.78 (≈ 1.8 µM) | 0.2 (≈ 0.461 µM) | 3.13 (≈ 7.22 µM) | 1.09 | 0.2 (≈ 0.461 µM) | 3.13 (≈ 7.22 µM) | 1.7 | 0.39 (≈ 0.9 µM) | 0.78 (≈ 1.8 µM) | ≤ 0.006 | –
CN1Cc2csc3c(C(=O)O)c(=O)c4cc(F)c(N5CCOC(CF)C5)c1c4n23 (configuration not stated) | 0.05 (≈ 0.119 µM) | 0.1 (≈ 0.237 µM) | 0.025 (≈ 0.0593 µM) | 0.006 (≈ 0.0142 µM) | 0.0125 (≈ 0.0297 µM) | 0.2 (≈ 0.475 µM) | 0.1 (≈ 0.237 µM) | 0.78 (≈ 1.85 µM) | – | 0.1 (≈ 0.237 µM) | 0.78 (≈ 1.85 µM) | 1.9 | 0.2 (≈ 0.475 µM) | 0.2 (≈ 0.475 µM) | – | ≤ 0.006
CN1Cc2csc3c(C(=O)O)c(=O)c4cc(F)c(N5CCOCC5)c1c4n23 | 0.05 (≈ 0.128 µM) | 0.1 (≈ 0.257 µM) | 0.025 (≈ 0.0642 µM) | 0.006 (≈ 0.0154 µM) | 0.006 (≈ 0.0154 µM) | 0.05 (≈ 0.128 µM) | 0.1 (≈ 0.257 µM) | 0.39 (≈ 1 µM) | – | 0.1 (≈ 0.257 µM) | 0.39 (≈ 1 µM) | > 12 | 0.2 (≈ 0.514 µM) | 0.2 (≈ 0.514 µM) | – | < 0.006
CC1COc2c(N3CCN(C)CC3)c(F)cc3c(=O)c(C(=O)O)cn1c23 (configuration not stated) [OFLOXACIN] | 1.56 (≈ 4.32 µM) | 0.1 (≈ 0.277 µM) | – | – | – | 0.1 (≈ 0.277 µM) | – | – | 14.6 | – | 1.56 (≈ 4.32 µM) | 11.4 | 6.25 (≈ 17.3 µM) | 50 (≈ 138 µM) | – | –
